# Screening results: PubChem, several laboratories
# Compounds with a hit are over-represented: about 2.9% of the library has one in this group of screens.
# Apaf1 inhib = inhibitors of human Apaf-1 apoptosome, primary screen, biochemical, DEVD-Rh110 fluorescence, uHTS. 330,000 compounds, 0.71% hits. reconstituted apoptosome caspase-3 activity. Apoptotic protease-activating factor 1 (Homo sapiens), O14727. inhibition, % at 20 µM; active = inhibition of at least 40% at 20 µM
#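 Material: biochemical Apaf-1 apoptosome reconstitution. Medium: Hepes buffer, pH 7.5. Also added: cytochrome c activation, bis-DEVD rhodamine 110 substrate. Timing: 30 min compound preincubation, 50 min activation, room temperature. Measured by: rhodamine 110 fluorescence at Ex 480/Em 540 nm.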
# ZTA counter = ZTA (EBV) inhibition in EBNA-1 counter-screen | P03206 | ZTA-DNA binding, fluorescence polarization | inhibition, % at 11 µM | 320,000 compounds, 0.15% hits | AID 2234; in the data active = inhibition above about 33%
# Target sequence (P03206 whole entry, looked up): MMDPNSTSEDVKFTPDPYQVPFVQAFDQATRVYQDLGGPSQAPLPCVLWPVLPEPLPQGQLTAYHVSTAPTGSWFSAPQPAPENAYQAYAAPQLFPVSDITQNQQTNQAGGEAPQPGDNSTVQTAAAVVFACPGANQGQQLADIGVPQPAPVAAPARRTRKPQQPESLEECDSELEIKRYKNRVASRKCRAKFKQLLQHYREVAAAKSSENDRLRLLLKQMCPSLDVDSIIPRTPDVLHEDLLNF
# PfG6PD inh = PfG6PD enzyme inhibitors, primary screen, biochemical, fluorescence intensity, uHTS | glucose-6-phosphate dehydrogenase-6-phosphogluconolactonase (Plasmodium falciparum 3D7) | PfGluPho enzyme, NADPH resazurin-diaphorase fluorescence | inhibition, % at 20 µM | 350,000 compounds, 0.78% hits | AID 504690, 2011;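 active = inhibition reaching at least a set limit at 20 µM in the primary screen, cut at about 59% in these data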
# UBC13 inh = UBC13 polyubiquitin chain formation inhibitors, primary screen, biochemical, TR-FRET, uHTS. Ubiquitin-conjugating enzyme E2 N (Homo sapiens), P61088. inhibition, % at 20 µM. 330,000 compounds, 0.47% hits; in the data active = inhibition above about 45%, passing the limit was not always enough
# Target sequence (P61088 whole entry, looked up): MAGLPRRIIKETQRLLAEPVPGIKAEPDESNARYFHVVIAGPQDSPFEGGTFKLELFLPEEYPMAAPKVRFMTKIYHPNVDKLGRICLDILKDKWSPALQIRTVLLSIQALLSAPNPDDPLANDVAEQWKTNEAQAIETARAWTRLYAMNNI
# EBNA-1 inhibitor = EBNA-1 DNA-binding inhibitors, primary screen, biochemical, fluorescence polarization | 300,000 compounds, 0.34% hits | inhibition, % at 14.8 µM; in the data active = inhibition above about 28%
# PfM18AAP inh = PfM18AAP inhibitors, malaria aminopeptidase, primary screen, biochemical, QFRET, recombinant enzyme | M18 aspartyl aminopeptidase (Plasmodium falciparum 3D7) | H-Glu-NHMec fluorogenic cleavage | inhibition, % at 7.35 µM | 290,000 compounds, 1.2% hits;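 active = inhibition above the campaign mean inhibition over all tested compounds plus 3 SD, cut at about 28% in these data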
# Numbers stand for hits; n = inactive; x = no result given; + = active, no number.
SMILES,Apaf1 inhib,ZTA counter,PfG6PD inh,UBC13 inh,EBNA-1 inhibitor,PfM18AAP inh
CCN1CCN(CCCNC(=O)c2ccc(/C=C3/Oc4ccccc4N(Cc4cccc(C)c4)C3=O)cc2)CC1,47,n,n,64,n,n
Cc1c(OCC(F)(F)F)ccnc1CS(=O)c1nc2ccccc2[nH]1 (stereo unspecified),n,n,n,n,n,n
CCOC(=O)c1ccc(N2CSC3=C(C#N)C(c4ccc(OC)cc4OC)CC(=O)N3C2)cc1 (stereo unspecified),50,n,n,n,n,n
COc1ccc(N2C(=O)[C@@H]3[C@H](C2=O)[C@H]2c4ccccc4C=CN2[C@@H]3C(=O)Nc2ccccc2)cc1,67,n,n,n,n,n
COc1ccc(N2CCN(C(=O)CNC(=O)c3ccc4ccccc4c3)CC2)cc1,n,n,n,n,x,x
CCNc1nc(=S)nc(NC(C)C)[nH]1,n,n,n,n,n,30.3
COCCCNC(=O)Cc1c(C)c2c(cc(C)c3c(C(C)(C)C)coc32)oc1=O,n,n,n,n,n,n
O=C1CCC(C(=O)Nc2cccc(S(=O)(=O)Nc3ccccc3F)c2)=NN1,n,x,92,n,x,x
Cc1cc(=O)[nH]c(SCC(=O)NCCc2ccccc2)n1,n,n,n,n,n,n
O=[N+]([O-])c1ccc(-c2ccc(C=Nc3cccc4ccccc34)o2)cc1,46,n,n,n,n,n
CCOc1ccc(C(=O)NC(C)(C)CC)cc1,n,n,n,n,n,n
COc1ccc(C/C(C)=N/Nc2nc(C)cc(=O)[nH]2)cc1,n,n,n,n,n,31
COc1cc(NC(=S)Nc2cccc(Cl)c2Cl)c(OC)cc1Cl,n,n,n,n,n,29
Cc1nc2ccccn2c1C(=O)/C=C/c1ccc(F)cc1,n,n,n,n,n,n
O=C(NNS(=O)(=O)c1ccc([N+](=O)[O-])cc1)C(=O)Nc1cccc(C(=O)O)c1,n,n,n,n,n,31
CCOC(=O)N1CCN(S(=O)(=O)c2ccc(F)c(C(=O)Nc3cc(C)cc(C)c3)c2)CC1,n,n,n,n,n,n
Oc1ccccc1/C=N/N1CCCCC1,n,n,n,n,n,n
COCCCOc1ccnc(CS(=O)c2nc3ccccc3[nH]2)c1C (stereo unspecified),n,n,n,n,n,31
O=C(CSc1ncn[nH]1)NCc1ccccc1Cl,n,n,n,n,n,29
CCOc1cc2c(cc1O)CCC1C2CCC2(C)C(O)CCC12 (stereo unspecified),x,x,n,x,x,x
Cn1cc(CN2CCN(Cc3ccccc3)CC2)c(-c2cccc(Cl)c2)n1,n,n,n,n,n,n
CCCCCO,n,n,n,n,x,x
O=C(O)c1ccc2c(c1)[C@@H]1C=CC[C@@H]1[C@H](c1ccccn1)N2,n,80,n,n,n,n
CCCCNC(=O)CSc1nc2ccsc2c(=O)n1C1CCN(C(=O)OCC)CC1,n,n,n,n,n,n
COc1ccccc1NC(=S)N(CCCN1CCOCC1)Cc1ccccn1,n,n,n,n,n,n
SMILES,Apaf1 inhib,ZTA counter,PfG6PD inh,UBC13 inh,EBNA-1 inhibitor,PfM18AAP inh
O=C(/C=C/c1ccc([N+](=O)[O-])cc1)/C=C/c1ccco1,42.6,n,x,n,n,n
CC(C)c1ccc(O)c(NC(=O)c2ncn[nH]2)c1,n,n,n,n,n,29
Cc1cc(C)cc(N2CC(O)=C(c3nc4ccccc4c(=O)[nH]3)C2=N)c1,n,n,n,n,n,n
CC1(C)Cc2c(cnn2-c2ccccc2)C(NC(=O)CCc2ccc(=O)[nH]n2)C1 (stereo unspecified),n,n,n,n,n,n
COc1cc(C(=O)NNC(=O)/C=C/c2ccccc2)cc(OC)c1OC,n,x,n,n,x,x
Nc1nc(NS(=O)(=O)c2ccc(Cl)cc2)nn1-c1ccccc1,n,n,n,n,n,n
CCCCNC(=O)CN1C(=O)COc2ccc(S(=O)(=O)N3CCCCCC3)cc21,n,n,n,n,n,n
COc1cc(/C=N/NC(=O)NC2CCCCC2)cc(OC)c1O,n,n,n,n,n,29
Cn1cc(Cl)c(C(=O)Nc2nc3ccc([N+](=O)[O-])cc3s2)n1,n,n,n,n,n,30
C#CCOCCOCCOCCNc1nc(N2CCOCC2)nc(N2CCN(C(=O)[C@H](Cc3ccc(O)cc3)n3cc([C@@H](N)C(C)CC)nn3)CC2)n1 (stereo partly specified),n,n,n,n,n,n
O=C1CN=CN=CN1c1ccc(Cl)cc1Cl,n,n,n,n,n,40.1
